Experimental data reported in PMC7359938 (Clinical and Translational Science, 2020).

How the values were obtained:
[1] = pivotal randomized controlled study; cited from earlier work
[2] = cited from earlier work
[3] = Safety and tolerability evaluation; format: in vivo, human
Outline: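 Fasted healthy men and women (21) received a single oral 25 mg dose with 250 mL water in a double-blind two-period crossover (5-day inpatient stays, ≥7-day washout). Safety covered everyone given at least one dose. Twelve-lead ECG was taken predose and at 1, 2 and 24 h. Hematology, serum chemistry and urinalysis were done at admission and at ~24 and 72 h after ≥10 h fasting. Results were summarized by treatment.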

VMAT2 = conditions: in vitro, rats; ref Teva Pharmaceuticals, data on file; cited from earlier work
[4] = Study AUS‐SD‐809‐CTP‐06, single 25 mg dose

Question: Which “Patients requiring dose reduction for intolerability” value [1] does the source give for `COc1cc2c(cc1OC)[C@H]1CC(=O)[C@H](CC(C)C)CN1CC2` (racemic) [Tetrabenazine, cis‐rac –1,3,4,6,7,11b‐hexahydro‐9,10‐dimethoxy‐3‐(2‐methylpropyl)2H‐benzo[a]quinolizin‐2‐one] here?
Answer: 44%

Question: What about the BDDCS classification [2] of the same molecule?
Answer: Class II

Question: And the “Reported events of dizziness” value ([3]; Study AUS‐SD‐809‐CTP‐06)?
Answer: three

Question: And the “Number of subjects with at least one treatment‐emergent adverse event (TEAE)” value [3, 4]?
Answer: 9

Question: And the “Percentage of subjects with at least one treatment‐emergent adverse event (TEAE)” value [3, 4]?
Answer: 45%

Question: And the Subjects with headache [3, 4]?
Answer: 15%

Question: What about the Subjects with nausea [3, 4] of the same molecule?
Answer: 15%

Question: And the Subjects with somnolence [3, 4]?
Answer: 10%

Question: What about the “Tolerability of single doses” value ([3]; both studies, incl. 14C‐labeled analogues) of the same molecule?
Answer: well‐tolerated

Question: And the “Serious or severe TEAEs” value ([3]; either study)?
Answer: no serious or severe TEAEs

Question: What about the “Clinical laboratory assessments, vital signs parameters, ECG measurements, physical examinations” value ([3]; following either treatment) of the same molecule?
Answer: no clinically significant findings

Question: What about the “Effect of deuteration on binding to VMAT2” value (VMAT2) of the same molecule?
Answer: did not change the binding
